Data on 2 molecules can be found in ChEMBL document CHEMBL3632511, “Oxopyrido[2,3-d]pyrimidines as Covalent L858R/T790M Mutant Selective Epidermal Growth Factor Receptor (EGFR) Inhibitors” (ACS Med Chem Lett, 2015).

The subject of data set [1] is human MDR1 (P-gp). Briefly: Efflux ratio of permeability across pig LLC-PK1 cells transfected with human MDR1 gene. It is filed as ADME, cell-based, Sus scrofa.
For data set [2], the system named is NCI-H1975. Nature of the data set: Cytotoxicity against human NCI-H1975 cells harboring EGFR L858R/T790M double mutant assessed as inhibition of cell proliferation after 72 hrs by CellTiter-Glo assay. To be noted: NCI-H1975, 72 h. In kind it is functional, cell-based.
A short description of data set [3]: Cytotoxicity against human HCC827 cells harboring EGFR 746 to 750 deletion mutant assessed as inhibition of cell proliferation after 72 hrs by CellTiter-Glo assay. It is filed as functional, cell-based. The following applies: HCC827, 72 h. For orientation: In ATP-based viability assays light output follows the ATP content of the culture.
Another data set concerns A-431. Nature of the data set: Cytotoxicity against human A431 cells expressing wild-type EGFR assessed as inhibition of cell proliferation after 72 hrs by CellTiter-Glo assay. In kind it is cell-based. To be noted: A-431, 72 h.
Data set [4] deals with Epidermal growth factor receptor (Homo sapiens, UniProt P00533, 746-750DEL). Nature of the data set: Inhibition of EGFR 746 to 750 deletion mutant phosphorylation in human HCC827 cells after 60 mins by mesoscale multiplex assay. It is filed as cell-based.
Data set [5] deals with T1, Epidermal growth factor receptor (Homo sapiens, UniProt P00533). Nature of the data set: Inhibition of wild type EGFR phosphorylation in human A431 cells after 60 mins by mesoscale multiplex assay. In kind it is cell-based, A-431.
A short description of data set [6]: Selectivity ratio of IC50 for wild type EGFR phosphorylation in human A431 cells to IC50 for EGFR L858R/T790M double mutant phosphorylation in human NCI-H1975 cells. In kind it is ADME, cell-based.
Data set [7] is described as follows: Selectivity ratio of IC50 for wild type EGFR phosphorylation in human A431 cells to IC50 for EGFR 746 to 750 deletion mutant phosphorylation in human HCC827 cells. In kind it is ADME, cell-based.
Data set [8] deals with Mus musculus. Briefly: In vivo inhibition of EGFR L858R/T790M double mutant phosphorylation in human NCI-H1975 cells xenografted in athymic nude mouse at 30 mg/kg, po measured at 4 hrs by mesoscale multiplex assay relative to control. In kind it is functional. Summed up: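 Female athymic nude mice carried matrigel plugs holding 5 x 10⁶ H1975 cells, n = 3 per group. Control or compound given at 30 mg/kg po. Plugs and plasma taken 4 h after dosing. p-EGFR in plug measured by quantitative MSD assay, given as % p-EGFR/PRAS40 vs control.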

Data set [9] relates to NCI-H1975. Nature of the data set: Antitumor activity against human NCI-H1975 cells xenografted in athymic nude mouse assessed as tumor growth inhibition at 30 mg/kg, po qd administered for 2 weeks started on day 6 post tumor implantation measured on day 19 relative to control. It is filed as functional. To be noted: read-out: TGI. (A xenograft is tissue or cells of one species grown in another, often human tumour cells in immunodeficient mice.)

The species named for a further data set is Rattus norvegicus. Nature of the data set: Hepatobiliary toxicity in Sprague-Dawley rat measured for 4 days. The following applies: in vivo, 96 h. It is filed as organism-based.
A short description of data set [10]: Clearance in Sprague-Dawley rat at 1 mg/kg, iv. It is filed as ADME, organism-based. To be noted: Sprague-Dawley, in vivo. In short, it runs like this: (§1)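 Male Sprague Dawley rats, 3 animals per route; mean values. IV dose 1 mg/kg as a DMSO solution. Oral dose 10 mg/kg, in one of three vehicles by compound: 1% Pluronic F68/2% HPMC/15% HPBCD/82% water–methanesulfonic acid pH 4.5; 20% HPBCD/80% water–methanesulfonic acid pH 4.0; or 1% Pluronic F68/2% HPMC/97% water–methanesulfonic acid pH 4.0.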

The nature of data set [11]: Volume of distribution at steady state in Sprague-Dawley rat at 1 mg/kg, iv. In kind it is ADME, organism-based. To be noted: in vivo, read-out: Vdss. Summed up:
as §1

A short description of data set [12]: Half life in Sprague-Dawley rat at 1 mg/kg, iv. In kind it is ADME, organism-based. To be noted: in vivo. In short, it runs like this: as §1
Data set [13] is described as follows: AUC (0 to infinity) in Sprague-Dawley rat at 10 mg/kg, po. It is filed as ADME, organism-based. The arrangement: dose 10 mg/kg, route oral, time infinity. To be noted: Sprague-Dawley, in vivo. In short, it runs like this: as §1
Data set [14] in a line: Oral bioavailability in Sprague-Dawley rat at 10 mg/kg. In kind it is ADME, organism-based. The following applies: Sprague-Dawley, in vivo. In short, it runs like this:
as §1

In data set [15] the test system is Mus musculus. Briefly: In vivo inhibition of EGFR L858R/T790M double mutant phosphorylation in human NCI-H1975 cells xenografted in athymic nude mouse at 30 mg/kg, po measured at >12 hrs by mesoscale multiplex assay relative to control. In kind it is functional. In short, it runs like this: (§2)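 Time-course PD in mice carrying matrigel plugs of H1975 cells after a single oral dose of 30 mg/kg. Tumor cell plugs and plasma harvested at 2, 4, 8, 12 and 24 h post dose. Plug p-EGFR measured, and plasma drug concentration taken for Cmax.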

Data set [16] concerns Mus musculus. Briefly: Toxicity in athymic nude mouse xenografted with human NCI-H1975 cells assessed as change in body weight at 30 mg/kg, po qd administered for 2 weeks started on day 6 post tumor implantation. In kind it is organism-based. The following applies: in vivo, 336 h.
A short description of data set [17]: AUC (0 to infinity) in athymic nude mouse xenografted with human NCI-H1975 cells at 30 mg/kg, po. It is filed as ADME, organism-based. Further details: dose 30 mg/kg, route oral, time infinity. The following applies: in vivo.
The nature of data set [18]: AUC (0 to t) in athymic nude mouse xenografted with human NCI-H1975 cells at 30 mg/kg, po qd administered for 2 weeks started on day 6 post tumor implantation. It is filed as ADME, organism-based. The following applies: in vivo.
The target in data set [19] is T2, Tyrosine-protein kinase BTK (Homo sapiens, UniProt Q06187). Nature of the data set: Competitive binding affinity to human BTK at 1 uM in presence of immobilized ligand relative to control. Summed up: (§3)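 Kinase selectivity by competitive binding in the ScanMAX KINOMEscan panel of […] protein and lipid kinases. Compound tested at 1 μM; binding expressed as percentage of control (POC).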

Data set [20] can be described thus: Cmax in athymic nude mouse xenografted with human NCI-H1975 cells at 30 mg/kg, po measured at 2 hrs. The following applies: in vivo. In kind it is ADME, organism-based. The arrangement: dose 30 mg/kg, route oral. In short, it runs like this: as §2
In data set [21] the target is Dual specificity protein kinase TTK (Homo sapiens) (UniProt P33981). Briefly: Competitive binding affinity to human TTK at 1 uM in presence of immobilized ligand relative to control. Summed up: as §3
The target of data set [22] is Tyrosine-protein kinase Blk (Homo sapiens, UniProt P51451). Briefly: Competitive binding affinity to human BLK in presence of immobilized ligand.
Data set [23] concerns the target T2, Tyrosine-protein kinase BTK. Nature of the data set: Competitive binding affinity to human BTK in presence of immobilized ligand.
Data set [24] has as its target T1, Epidermal growth factor receptor. Nature of the data set: Competitive binding affinity to human wild type EGFR in presence of immobilized ligand.
Data set [25] has as its target Epidermal growth factor receptor (Homo sapiens, UniProt P00533, T790M). Nature of the data set: Competitive binding affinity to human EGFR T790M mutant in presence of immobilized ligand. In kind it is protein assay.
For data set [26], the target named is Receptor tyrosine-protein kinase erbB-2 (Homo sapiens, UniProt P04626). Nature of the data set: Competitive binding affinity to human ERBB2 in presence of immobilized ligand.
The target in data set [27] is Receptor tyrosine-protein kinase erbB-4 (Homo sapiens, UniProt Q15303). Briefly: Competitive binding affinity to human ERBB4 in presence of immobilized ligand.
The target in data set [28] is Cyclin-G-associated kinase (Homo sapiens, UniProt O14976). Briefly: Competitive binding affinity to human GAK in presence of immobilized ligand.
Data set [29] deals with Tyrosine-protein kinase ITK/TSK (Homo sapiens, UniProt Q08881). Briefly: Competitive binding affinity to human ITK in presence of immobilized ligand.
The target of data set [30] is Tyrosine-protein kinase JAK1 (Homo sapiens, UniProt P23458). Briefly: Competitive binding affinity to human JAK1 JH2 domain pseudokinase in presence of immobilized ligand.
For data set [31], the target named is Tyrosine-protein kinase JAK3 (Homo sapiens, UniProt P52333). Nature of the data set: Competitive binding affinity to human JAK3 in presence of immobilized ligand.
The target in data set [32] is Dual specificity protein kinase TTK (Homo sapiens, UniProt P33981). Briefly: Competitive binding affinity to human TTK in presence of immobilized ligand.
For data set [33], the target named is Tyrosine-protein kinase TXK (Homo sapiens, UniProt P42681). Briefly: Competitive binding affinity to human TXK in presence of immobilized ligand.
The nature of data set [34]: Fraction unbound in mouse plasma at 5 uM by rapid equilibrium dialysis method. It is filed as ADME, cell-free.
A short description of data set [35]: Fraction unbound in rat plasma at 5 uM by rapid equilibrium dialysis method. In kind it is ADME, cell-free. (In general: In equilibrium dialysis free small molecules cross a membrane that holds back macromolecules.)
Data set [36] is described as follows: Fraction unbound in human plasma at 5 uM by rapid equilibrium dialysis method. In kind it is ADME, cell-free.
Data set [37] in a line: Fraction unbound in dog plasma at 5 uM by rapid equilibrium dialysis method. In kind it is ADME, cell-free, Canis lupus familiaris.
Data set [38] has as its system human MDR1 (P-gp). Briefly: Permeability across pig LLC-PK1 cells transfected with human MDR1 gene. The following applies: read-out: permeability. It is filed as ADME, cell-based, Sus scrofa.
The subject of data set [39] is rat MDR1 (P-gp). Briefly: Permeability across pig LLC-PK1 cells transfected with rat MDR1 gene. In kind it is ADME, cell-based, Sus scrofa. To be noted: read-out: permeability.
In data set [40] the test system is rat MDR1 (P-gp). Briefly: Efflux ratio of permeability across pig LLC-PK1 cells transfected with rat MDR1 gene. It is filed as ADME, cell-based, Sus scrofa.
The target of data set [41] is T1, Epidermal growth factor receptor. Briefly: Binding affinity to wild type EGFR (unknown origin).
Data set [42] concerns the target Epidermal growth factor receptor (Homo sapiens, UniProt P00533, L858R/T790M). Briefly: Binding affinity to EGFR T790M/L858R double mutant (unknown origin). It is filed as protein assay.

T1 sequence (P00533 whole entry): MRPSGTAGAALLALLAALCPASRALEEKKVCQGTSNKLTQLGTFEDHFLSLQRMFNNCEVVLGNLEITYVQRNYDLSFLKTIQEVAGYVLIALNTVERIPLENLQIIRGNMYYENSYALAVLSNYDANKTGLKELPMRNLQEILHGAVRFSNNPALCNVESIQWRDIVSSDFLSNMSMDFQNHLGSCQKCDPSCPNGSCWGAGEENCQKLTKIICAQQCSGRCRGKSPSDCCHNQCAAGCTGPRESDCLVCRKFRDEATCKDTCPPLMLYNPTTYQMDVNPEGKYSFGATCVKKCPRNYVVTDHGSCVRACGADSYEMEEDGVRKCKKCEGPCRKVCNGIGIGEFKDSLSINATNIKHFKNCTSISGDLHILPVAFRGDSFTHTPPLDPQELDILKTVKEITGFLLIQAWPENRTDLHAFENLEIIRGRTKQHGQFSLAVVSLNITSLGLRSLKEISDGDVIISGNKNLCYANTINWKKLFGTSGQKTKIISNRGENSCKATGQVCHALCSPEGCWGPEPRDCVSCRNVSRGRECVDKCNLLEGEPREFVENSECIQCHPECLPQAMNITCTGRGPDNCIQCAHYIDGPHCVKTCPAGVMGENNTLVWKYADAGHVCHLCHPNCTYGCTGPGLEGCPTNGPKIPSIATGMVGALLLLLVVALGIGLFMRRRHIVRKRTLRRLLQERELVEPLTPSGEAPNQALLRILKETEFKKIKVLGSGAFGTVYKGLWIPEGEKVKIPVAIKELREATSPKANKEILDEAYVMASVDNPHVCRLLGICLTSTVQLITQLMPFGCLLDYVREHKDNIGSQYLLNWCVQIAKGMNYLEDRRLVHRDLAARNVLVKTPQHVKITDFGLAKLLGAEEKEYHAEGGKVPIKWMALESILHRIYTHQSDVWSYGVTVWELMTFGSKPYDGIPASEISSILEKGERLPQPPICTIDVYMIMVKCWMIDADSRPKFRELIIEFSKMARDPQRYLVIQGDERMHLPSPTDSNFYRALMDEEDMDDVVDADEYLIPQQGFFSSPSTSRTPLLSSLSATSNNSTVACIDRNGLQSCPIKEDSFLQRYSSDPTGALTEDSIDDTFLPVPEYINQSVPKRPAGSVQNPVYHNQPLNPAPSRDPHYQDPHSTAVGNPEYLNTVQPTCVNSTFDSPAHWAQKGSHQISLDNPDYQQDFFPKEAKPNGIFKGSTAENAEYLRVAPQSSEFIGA
T2 sequence (Q06187 whole entry): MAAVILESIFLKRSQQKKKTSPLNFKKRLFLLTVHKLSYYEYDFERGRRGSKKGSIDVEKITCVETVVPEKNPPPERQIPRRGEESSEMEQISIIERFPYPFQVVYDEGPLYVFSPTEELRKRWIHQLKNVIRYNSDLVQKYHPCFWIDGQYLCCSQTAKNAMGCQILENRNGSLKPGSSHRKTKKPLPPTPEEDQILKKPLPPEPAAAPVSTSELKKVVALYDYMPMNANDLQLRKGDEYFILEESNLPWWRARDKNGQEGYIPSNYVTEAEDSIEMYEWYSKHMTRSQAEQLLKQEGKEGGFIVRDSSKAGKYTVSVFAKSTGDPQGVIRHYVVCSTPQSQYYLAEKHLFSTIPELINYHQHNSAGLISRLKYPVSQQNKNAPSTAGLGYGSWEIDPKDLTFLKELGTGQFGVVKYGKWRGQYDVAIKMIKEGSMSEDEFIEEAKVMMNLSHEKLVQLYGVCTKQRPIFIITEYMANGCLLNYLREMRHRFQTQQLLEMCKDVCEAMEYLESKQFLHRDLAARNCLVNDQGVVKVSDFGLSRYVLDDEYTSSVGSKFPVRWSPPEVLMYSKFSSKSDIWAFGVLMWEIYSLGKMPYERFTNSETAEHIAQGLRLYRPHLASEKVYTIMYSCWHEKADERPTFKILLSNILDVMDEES
Epidermal growth factor receptor (Homo sapiens, UniProt P00533, L858R/T790M), sequence (P00533 25-1210 T790M/L858R limits assumed): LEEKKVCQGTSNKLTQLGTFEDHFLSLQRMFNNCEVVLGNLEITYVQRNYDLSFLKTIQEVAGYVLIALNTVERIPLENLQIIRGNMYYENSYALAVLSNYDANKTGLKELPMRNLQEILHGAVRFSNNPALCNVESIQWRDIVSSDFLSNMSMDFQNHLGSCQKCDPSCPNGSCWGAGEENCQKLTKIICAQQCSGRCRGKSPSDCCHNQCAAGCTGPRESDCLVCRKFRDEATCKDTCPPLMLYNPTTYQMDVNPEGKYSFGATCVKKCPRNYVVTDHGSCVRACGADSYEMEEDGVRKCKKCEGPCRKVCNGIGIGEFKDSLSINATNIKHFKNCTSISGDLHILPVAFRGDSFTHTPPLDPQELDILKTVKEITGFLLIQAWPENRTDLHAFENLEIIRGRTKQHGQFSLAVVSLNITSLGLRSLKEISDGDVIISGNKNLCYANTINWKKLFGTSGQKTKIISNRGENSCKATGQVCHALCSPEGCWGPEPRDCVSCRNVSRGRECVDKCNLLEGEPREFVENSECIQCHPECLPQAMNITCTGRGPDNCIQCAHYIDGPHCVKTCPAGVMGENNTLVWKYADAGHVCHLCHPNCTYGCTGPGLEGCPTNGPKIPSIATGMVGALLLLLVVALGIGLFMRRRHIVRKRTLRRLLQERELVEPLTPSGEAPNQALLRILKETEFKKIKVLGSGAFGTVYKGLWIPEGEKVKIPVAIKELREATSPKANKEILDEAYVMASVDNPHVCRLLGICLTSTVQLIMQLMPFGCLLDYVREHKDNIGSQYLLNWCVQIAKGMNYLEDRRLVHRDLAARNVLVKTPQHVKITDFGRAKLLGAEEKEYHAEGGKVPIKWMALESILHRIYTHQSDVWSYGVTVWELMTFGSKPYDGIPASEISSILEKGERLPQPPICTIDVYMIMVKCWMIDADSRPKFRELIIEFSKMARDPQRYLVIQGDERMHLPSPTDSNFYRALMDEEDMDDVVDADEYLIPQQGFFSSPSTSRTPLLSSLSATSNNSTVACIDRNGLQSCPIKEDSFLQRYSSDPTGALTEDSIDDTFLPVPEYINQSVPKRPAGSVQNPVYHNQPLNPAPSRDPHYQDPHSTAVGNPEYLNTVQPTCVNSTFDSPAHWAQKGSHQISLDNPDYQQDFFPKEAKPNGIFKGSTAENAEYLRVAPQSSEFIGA
Dual specificity protein kinase TTK (Homo sapiens), sequence (P33981 whole entry): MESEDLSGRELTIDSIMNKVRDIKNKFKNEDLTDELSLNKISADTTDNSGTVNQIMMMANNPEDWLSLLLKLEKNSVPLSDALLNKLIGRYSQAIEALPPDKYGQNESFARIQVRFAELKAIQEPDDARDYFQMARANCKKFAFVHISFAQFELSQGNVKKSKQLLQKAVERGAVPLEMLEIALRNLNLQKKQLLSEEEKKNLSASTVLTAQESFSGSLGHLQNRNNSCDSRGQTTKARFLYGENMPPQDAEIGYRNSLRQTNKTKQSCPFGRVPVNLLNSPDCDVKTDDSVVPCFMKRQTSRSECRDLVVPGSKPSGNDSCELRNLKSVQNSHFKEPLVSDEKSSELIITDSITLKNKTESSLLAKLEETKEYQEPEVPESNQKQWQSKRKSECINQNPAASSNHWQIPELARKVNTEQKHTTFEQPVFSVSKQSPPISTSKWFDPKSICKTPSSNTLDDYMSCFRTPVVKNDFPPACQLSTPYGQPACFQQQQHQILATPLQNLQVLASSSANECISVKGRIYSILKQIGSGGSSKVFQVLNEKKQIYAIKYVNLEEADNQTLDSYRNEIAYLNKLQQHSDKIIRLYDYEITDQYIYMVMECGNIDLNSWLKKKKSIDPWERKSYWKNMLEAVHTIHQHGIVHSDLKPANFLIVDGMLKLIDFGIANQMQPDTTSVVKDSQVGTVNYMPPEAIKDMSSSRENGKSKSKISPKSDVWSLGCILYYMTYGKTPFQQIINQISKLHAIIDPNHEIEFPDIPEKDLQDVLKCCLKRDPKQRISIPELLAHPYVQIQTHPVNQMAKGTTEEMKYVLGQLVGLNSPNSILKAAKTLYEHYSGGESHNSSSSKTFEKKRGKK
Dual specificity protein kinase TTK, sequence (P33981 whole entry): as above
Tyrosine-protein kinase JAK3, sequence (P52333 whole entry): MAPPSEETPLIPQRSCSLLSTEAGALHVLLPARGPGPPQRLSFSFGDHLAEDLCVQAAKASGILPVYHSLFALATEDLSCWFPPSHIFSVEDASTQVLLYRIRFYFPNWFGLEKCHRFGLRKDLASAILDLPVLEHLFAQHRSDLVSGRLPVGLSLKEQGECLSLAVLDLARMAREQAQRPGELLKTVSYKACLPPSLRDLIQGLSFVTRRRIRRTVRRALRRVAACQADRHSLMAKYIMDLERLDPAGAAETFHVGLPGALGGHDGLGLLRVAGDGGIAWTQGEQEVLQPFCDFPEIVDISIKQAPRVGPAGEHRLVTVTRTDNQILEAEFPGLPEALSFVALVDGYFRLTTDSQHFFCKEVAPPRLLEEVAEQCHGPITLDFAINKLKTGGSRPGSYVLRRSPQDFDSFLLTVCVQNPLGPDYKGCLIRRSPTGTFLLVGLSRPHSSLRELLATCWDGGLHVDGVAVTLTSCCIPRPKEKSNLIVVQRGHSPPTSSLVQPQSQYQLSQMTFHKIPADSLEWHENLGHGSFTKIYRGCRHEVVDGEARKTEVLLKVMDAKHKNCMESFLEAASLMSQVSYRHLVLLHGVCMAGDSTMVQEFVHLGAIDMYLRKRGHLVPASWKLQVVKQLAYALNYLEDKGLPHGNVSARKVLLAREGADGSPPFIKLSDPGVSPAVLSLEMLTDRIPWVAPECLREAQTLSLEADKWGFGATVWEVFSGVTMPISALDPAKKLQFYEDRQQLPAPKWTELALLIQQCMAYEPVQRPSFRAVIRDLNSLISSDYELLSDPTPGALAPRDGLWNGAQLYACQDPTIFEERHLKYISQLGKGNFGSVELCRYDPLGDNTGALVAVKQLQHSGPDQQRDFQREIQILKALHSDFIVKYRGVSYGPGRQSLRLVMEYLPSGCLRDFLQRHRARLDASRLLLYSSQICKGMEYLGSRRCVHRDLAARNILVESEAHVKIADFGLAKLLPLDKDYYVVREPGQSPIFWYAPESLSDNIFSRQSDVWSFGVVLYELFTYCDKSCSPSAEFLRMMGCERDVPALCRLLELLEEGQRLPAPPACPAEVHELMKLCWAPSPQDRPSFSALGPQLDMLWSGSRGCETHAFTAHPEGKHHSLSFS

By efflux ratio is commonly meant a quotient of directional permeabilities that is used to spot active efflux. A word on the IC50: it is the concentration at which inhibition is half-maximal. Broadly, the clearance is the rate of elimination divided by the concentration. What is called half-life is the time in which the quantity being followed falls by half. A lower half-life goes with fast loss. As usually defined, the AUC(0-inf) is total exposure, with the tail of the curve extrapolated. A word on the bioavailability: it is the share of a dose that reaches the circulation, judged against a reference dose that is usually intravenous. Lower therefore signals poor availability. Broadly, the AUC(0-t) is exposure summed from dosing to a finite time, without extrapolation to infinity. In general, Cmax refers to the maximum level reached in the sampled fluid or tissue. A word on the Kd: it is the concentration at which binding is half-saturated. What is called fraction unbound is the share of the substance not bound to proteins or other matrix. `C=CC(=O)Nc1cccc(-n2c(=O)cc(C)c3cnc(Nc4ccc(OCCN(C)C)cc4OC)nc32)c1`: the efflux ratio with human MDR1 (P-gp) [1] and with rat MDR1 (P-gp) [40] was above 37 in each case. In addition, the IC50 was determined as 4 nM in the data set on NCI-H1975 [2]; 28 nM in [3]; 2400 nM with A-431; 9 nM in data set [4]; 1050 nM in data set [5]. In addition, the “Ratio IC50” value in [6] and in data set [7] was above 100 each time. For the same molecule, the inhibition in vivo at 30 mg/kg in the data set on Mus musculus [8] was 90%; with NCI-H1975 [9], 90%; in the data set on Mus musculus [15], above 50%. Also, the Activity result in the data set listed under Rattus norvegicus was “Non-toxic”; with Mus musculus [16], “Non-toxic”; in data set [19] it was 17%; in data set [21], 4%. In addition, the clearance in data set [10] was 150 mL/min/kg. Further, the Vd in data set [11] came to 22 L/kg. In data set [12], this molecule gave a half-life of 4.5 h. Also, the AUC(0-inf) was determined as 0.66 µM·h in [13] and 0.33 µM·h in [17]. For the same molecule, the bioavailability in data set [14] is 10%. The same molecule displayed an AUC(0-t) at 336 h in data set [18] of 0.56 µM·h. In addition, the concentration in data set [20] peaked (Cmax) at 100 nM. Further, the Kd in data set [22] came to 320 nM; in data set [23], 290 nM; in [24], 220 nM; in [25], 0.96 nM; in [26], 220 nM; in data set [27], 130 nM. Besides, the Kd was determined as 430 nM in data set [28]; 140 nM in data set [29]; 2800 nM in data set [30]; 30 nM in [31]; 81 nM in data set [32]; 410 nM in data set [33]. For the same molecule, the fraction unbound at 5 µM came out at 0.25 in data set [34], 0.27 in [35], 0.54 in [36] and 0.46 in data set [37]. Also, the Papp with human MDR1 (P-gp) [38] and with rat MDR1 (P-gp) [39] was 10 ×10⁻⁶ cm/s in each case.

On to `C=CC(=O)Nc1cccc(-n2c3nc(Nc4ccc(N5CCC(N(C)C)CC5)cc4OC)ncc3c(=O)n3ccnc23)c1`, for which the Kd stood at 310 nM in data set [41] and 2.6 nM in [42].
